From ChEMBL document CHEMBL3813621, “Structure-Activity Relationship Studies of Isomeric 2,4-Diaminoquinazolines on β-Amyloid Aggregation Kinetics” (ACS Med Chem Lett, 2016)
Active and inactive are the calls of the source. No cut-off for these calls is given here.

How the values were obtained:
[1] = target: T1, Amyloid-beta precursor protein (Homo sapiens, UniProt P05067); test: Inhibition of self-induced amyloid beta 40 (unknown origin) aggregation measured for 24 hrs by thioflavin T-based fluorescence spectroscopic analysis
T1 sequence (P05067 whole entry): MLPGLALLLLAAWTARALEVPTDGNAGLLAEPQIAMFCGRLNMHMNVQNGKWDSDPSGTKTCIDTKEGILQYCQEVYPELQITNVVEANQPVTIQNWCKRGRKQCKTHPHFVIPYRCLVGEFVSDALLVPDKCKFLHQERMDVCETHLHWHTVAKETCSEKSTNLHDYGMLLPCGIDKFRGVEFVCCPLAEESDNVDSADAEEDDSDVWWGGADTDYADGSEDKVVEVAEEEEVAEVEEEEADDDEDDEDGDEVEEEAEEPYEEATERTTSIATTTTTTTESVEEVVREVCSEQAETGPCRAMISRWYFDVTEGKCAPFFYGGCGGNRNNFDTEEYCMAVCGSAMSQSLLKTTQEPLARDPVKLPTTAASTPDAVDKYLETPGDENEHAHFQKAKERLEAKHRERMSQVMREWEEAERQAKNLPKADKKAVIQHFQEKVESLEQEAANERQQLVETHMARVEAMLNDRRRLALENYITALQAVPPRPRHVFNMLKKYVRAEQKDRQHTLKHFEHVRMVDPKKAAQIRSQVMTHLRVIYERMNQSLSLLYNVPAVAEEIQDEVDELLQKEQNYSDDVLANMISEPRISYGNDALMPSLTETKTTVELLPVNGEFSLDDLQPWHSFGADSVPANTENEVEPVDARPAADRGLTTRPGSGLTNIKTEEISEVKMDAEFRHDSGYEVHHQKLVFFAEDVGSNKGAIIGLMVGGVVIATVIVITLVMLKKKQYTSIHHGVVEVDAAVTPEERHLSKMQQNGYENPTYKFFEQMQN

[2] = target: T1, Amyloid-beta precursor protein; test: Inhibition of self-induced amyloid beta 42 (unknown origin) aggregation measured for 24 hrs by thioflavin T-based fluorescence spectroscopic analysis
[3] = target: T1, Amyloid-beta precursor protein; test: Induction of self-induced amyloid beta 42 (unknown origin) aggregation measured for 24 hrs by thioflavin T-based fluorescence spectroscopic analysis
How it was run: (§1)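 Aβ peptide at 5 μM incubated with test compound (1, 5 or 25 μM) in phosphate buffer pH 7.4 at 37 °C for 24 h; aggregation monitored by ThT fluorescence (excitation 440 nm, emission 490 nm). IC50 calculated from ThT signal; mean of triplicate readings from three independent experiments.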

[4] = target: T1, Amyloid-beta precursor protein; test: Induction of self-induced amyloid beta 40 (unknown origin) aggregation measured for 24 hrs by thioflavin T-based fluorescence spectroscopic analysis; how it was run: as §1
[5] = target: T1, Amyloid-beta precursor protein; test: Inhibition of amyloid beta 42 (unknown origin) aggregation at 25 uM after 24 hrs by transmission electron microscopy
How it was run: (§2)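 Aβ40 or Aβ42 at 25 μM, alone or with 25 μM compound, incubated 24 h at 37 °C in phosphate buffer pH 7.4; fibril and aggregate morphology then imaged by transmission electron microscopy.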

[6] = target: T1, Amyloid-beta precursor protein; test: Inhibition of amyloid beta 40 (unknown origin) aggregation at 25 uM after 24 hrs by transmission electron microscopy; how it was run: as §2
[7] = target: T1, Amyloid-beta precursor protein; test: Potency index, ratio of curcumin IC50 for amyloid beta 40 (unknown origin) aggregation to compound IC50 for amyloid beta 40 (unknown origin) aggregation
[8] = target: T1, Amyloid-beta precursor protein; test: Inhibition of amyloid beta 42 (unknown origin) aggregation assessed as time at which fluorescence intensity reaches the midpoint between pre and post aggregation baseline growth phase at 25 uM measured for 24 hrs by thioflavin T-based fluorescence spectroscopic analysis
How it was run: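 Aβ42 at 5 μM with compound at 25 μM in phosphate buffer pH 7.4, 37 °C, followed 24 h by ThT fluorescence (ex 440/em 490 nm). t50 taken as the time at which fluorescence reaches the midpoint between pre- and postaggregation baselines of the growth phase. Three independent experiments in triplicate.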

[9] = target: T1, Amyloid-beta precursor protein; test: Inhibition of nucleation-dependent amyloid beta 40 (unknown origin) aggregation at 1 to 25 uM measured for 24 hrs by thioflavin T-based fluorescence spectroscopic analysis; how it was run: as §1
[10] = target: T1, Amyloid-beta precursor protein; test: Potency index, ratio of curcumin IC50 for amyloid beta 42 (unknown origin) aggregation to compound IC50 for amyloid beta 42 (unknown origin) aggregation

SMILES | IC50 [1] [µM] | IC50 ([2]; read-out: IC50) [µM] | further results
Nc1nc(NCCc2ccccc2)c2ccccc2n1 | 7.8 | > 25 | 
Nc1nc(NCc2ccc(F)cc2)c2ccccc2n1 | 3.1 | > 25 | 
Nc1nc(NCCc2ccccc2)nc2ccccc12 | 14.9 | > 25 | 
Nc1nc(NCc2ccc(F)cc2)nc2ccccc12 | > 25 | > 25 | 
Nc1nc(NCc2cccc(C(F)(F)F)c2)c2ccccc2n1 | 3.5 | 21 | 
CCCNc1nc(N)c2ccccc2n1 | > 25 | > 25 | 
CC(C)Nc1nc(N)nc2ccccc12 | 10.2 |  | IC50 [2]: Not Active
Nc1nc(NCC2CCCCC2)c2ccccc2n1 | 13.6 | > 25 | 
Nc1nc(NCc2cccc(C(F)(F)F)c2)nc2ccccc12 | 12.5 | 13.8 | 
Cc1ccc(CNc2nc(N)c3ccccc3n2)cc1 | 13.1 | 22.5 | 
Nc1nc(N)c2ccccc2n1 |  |  | Activity [3]: Active; Activity [4]: Active
Cc1cccc(CNc2nc(N)c3ccccc3n2)c1 | > 25 | > 25 | 
COc1cccc(CNc2nc(N)c3ccccc3n2)c1 | > 25 | > 25 | 
CCCNc1nc(N)nc2ccccc12 | 14.9 |  | IC50 [2]: Not Active
Nc1nc(NCc2cccc(Cl)c2)nc2ccccc12 | 5.9 | 13.4 | 
Nc1nc(NCC2CCCCC2)nc2ccccc12 | > 25 | > 25 | 
CC(C)Nc1nc(N)c2ccccc2n1 | > 25 | > 25 | 
COc1ccc(CNc2nc(N)c3ccccc3n2)cc1 | 6.8 | > 25 | 
Cc1ccc(CNc2nc(N)nc3ccccc23)cc1 | 3.9 | > 25 | 
COc1cccc(CNc2nc(N)nc3ccccc23)c1 | 20.6 |  | IC50 [2]: Not Active
Nc1nc(NCc2ccccc2)c2ccccc2n1 | 4.8 | > 25 | 
Cc1cccc(CNc2nc(N)nc3ccccc23)c1 | 3.6 | > 25 | 
Nc1nc(NCc2cccc(F)c2)nc2ccccc12 | 11.3 | 14.7 | 

Continued by falling IC50 [1], values first:

IC50 [1] [µM] | IC50 ([2]; read-out: IC50) [µM] | SMILES | further results
3 | 8.7 | O=S(=O)(O)c1cc(S(=O)(=O)O)c2c(/N=N/c3ccccc3)c(O)ccc2c1 [ORANGE G SODIUM] | 
2.8 | > 25 | Nc1nc(NCc2cccc(F)c2)c2ccccc2n1 | 
2.3 | 5.3 | Nc1nc(NCc2ccc(C(F)(F)F)cc2)nc2ccccc12 | 
2.2 | 8.4 | Nc1nc(NCc2ccccc2)nc2ccccc12 | 
1.9 | > 25 | Nc1nc(NCc2ccc(C(F)(F)F)cc2)c2ccccc2n1 | 
1.9 | > 25 | Nc1nc(NCc2cccc(Cl)c2)c2ccccc2n1 | 
1.7 | 1.7 | Nc1nc(NCc2ccc(Br)cc2)nc2ccccc12 | inhibition [1]: Dose-dependent effect; inhibition [5]: Active; inhibition [6]: Active; inhibition [2]: Dose-dependent effect; inhibition [8]: Active; Ratio IC50 [10]: 1.8
1.5 | 2.7 | Nc1nc(NCc2cccc(Br)c2)nc2ccccc12 | inhibition [1]: Dose-dependent effect; inhibition [2]: Dose-dependent effect; TIME [8]: 6 h
1.1 | > 25 | COc1ccc(CNc2nc(N)nc3ccccc23)cc1 | 
0.93 | 8.1 | Nc1nc(NCc2ccc(Cl)cc2)nc2ccccc12 | 
0.62 | > 25 | Nc1nc(NCc2ccc(Cl)cc2)c2ccccc2n1 | Ratio IC50 [7]: 2.4
0.58 | 22.3 | Nc1nc(NCc2cccc(Br)c2)c2ccccc2n1 | TIME [8]: 2.6 h; inhibition [9]: Active
0.08 | 14.8 | Nc1nc(NCc2ccc(Br)cc2)c2ccccc2n1 | inhibition [5]: Active; inhibition [6]: Active; Ratio IC50 [7]: 18; TIME [8]: 3.5 h; inhibition [9]: Active
